The record followed here is ChEMBL document CHEMBL3526095, “Characterization of the in vitro and in vivo metabolism and disposition and cytochrome P450 inhibition/induction profile of saxagliptin in human” (Drug Metab Dispos, 2012).

One may read the bioavailability as dose-corrected exposure relative to a reference, in per cent. As usually defined, the Km is the substrate concentration at which the rate is half of its maximum. As a reminder, the Vmax is the rate approached at saturating substrate. Broadly, the IC50 is the concentration that gives 50% inhibition.

The test system of series [1] is Hepatocyte. As to the kind of experiment: Cytotoxicity against human hepatocytes assessed as change in morphological integrity up to 25 uM. The series is classed as cell-based.
A short description of series [2]: Oral bioavailability in monkey. The format is ADME, organism-based, Macaca mulatta. The following applies: rhesus monkey, in vivo.
Series [3] in a line: Drug metabolism in human assessed as metabolite level in urine at 50 mg, po up to 168 hrs by LC-MS/MS analysis. The series is classed as ADME, organism-based. The following applies: in vivo. An outline of the steps:
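Single 50-mg oral solution dose of [14C]saxagliptin (91.5 µCi) given to healthy male subjects after a 10-h fast. Urine collected as 0–12 h and 12–24 h pools, then in 24-h intervals to 168 h. Saxagliptin and M2 measured by validated positive-ESI LC-MS/MS with MRM; urine standard curves 25–5000 ng/ml for saxagliptin and 50–10,000 ng/ml for M2.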

Another series relates to Liver microsome. As to the kind of experiment: Drug metabolism in human liver microsomes assessed as formation of 5-hydroxy saxagliptin Michaelis-Menten kinetic analysis. The series is classed as ADME. The method in brief:
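M2 formation kinetics measured in triplicate at twelve saxagliptin concentrations from 1 to 800 µM. Enzyme source was pooled HLM (0.25 mg/ml, 30 min, 37°C) or expressed CYP3A4 or CYP3A5 (10 pmol/ml, 10 min). Incubations contained 1 mM NADPH and 2 mM MgCl2 in phosphate buffer pH 7.4.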
(Microsomes from liver hold many membrane-bound enzymes, among them those of drug oxidation.)

For series [4], the target named is T1, Cytochrome P450 3A4 (Homo sapiens, UniProt P08684). Briefly: Inhibition of CYP3A4 in human liver microsomes assessed as testosterone 6beta-hydroxylation after 3 mins by LC-MS/MS analysis in presence of NADPH. The format is ADME.
The target of the next series is T2, Cytochrome P450 2A6 (Homo sapiens, UniProt P11509).
T2 sequence (P11509 whole entry): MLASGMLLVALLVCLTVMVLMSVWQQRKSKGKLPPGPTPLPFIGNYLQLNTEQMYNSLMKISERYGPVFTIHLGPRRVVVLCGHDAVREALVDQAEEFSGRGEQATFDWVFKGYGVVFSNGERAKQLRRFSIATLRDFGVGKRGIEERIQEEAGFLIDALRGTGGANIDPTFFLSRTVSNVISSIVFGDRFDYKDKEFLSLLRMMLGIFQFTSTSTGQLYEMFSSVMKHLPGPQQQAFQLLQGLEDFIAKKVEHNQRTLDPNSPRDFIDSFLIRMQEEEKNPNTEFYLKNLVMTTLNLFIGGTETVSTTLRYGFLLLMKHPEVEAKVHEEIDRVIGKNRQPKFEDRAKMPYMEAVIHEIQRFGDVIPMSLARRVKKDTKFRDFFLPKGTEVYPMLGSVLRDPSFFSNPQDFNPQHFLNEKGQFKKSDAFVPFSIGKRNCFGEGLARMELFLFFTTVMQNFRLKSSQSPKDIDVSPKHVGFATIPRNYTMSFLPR
As to the kind of experiment: Inhibition of CYP2A6 in human liver microsomes assessed as coumarin 7-hydroxylation preincubated for 15 mins by LC-MS/MS analysis in presence of NADPH. The format is ADME.

For series [5], the target named is T1, Cytochrome P450 3A4. Briefly: Inhibition of CYP3A4 in human liver microsomes assessed as midazolam 1'-hydroxylation preincubated for 15 mins by LC-MS/MS analysis. The format is ADME.
Series [6] deals with T1, Cytochrome P450 3A4. As to the kind of experiment: Inhibition of CYP3A4 in human liver microsomes assessed as testosterone 6beta-hydroxylation preincubated for 15 mins by LC-MS/MS analysis in presence of NADPH. The format is ADME.
Series [7] deals with Hepatocyte. Briefly: Cytotoxicity against human hepatocytes assessed as change in morphological integrity up to 100 uM. The format is cell-based.
Series [8] concerns Hepatocyte. Briefly: Cytotoxicity against human hepatocytes up to 100 uM by lactate dehydrogenase assay. The format is cell-based.
Series [9] has as its system Hepatocyte. As to the kind of experiment: Induction of CYP1A2 mRNA expression in human hepatocytes assessed as phenacetin O-deethylation up to 100 uM by LC-MS/MS analysis. The series is classed as ADME, cell-based. The method in brief:
(§1)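 Primary hepatocytes from three donors treated once daily for 3 days: saxagliptin 0.2–25 µM, M2 0.2–100 µM, 0.1% DMSO as vehicle. Microsomal activity assayed by LC-MS/MS: phenacetin 100 µM with 0.02 mg/ml protein (CYP1A2), bupropion 250 µM with 0.02 mg/ml (CYP2B6), testosterone 200 µM with 0.01 mg/ml (CYP3A4). mRNA measured by TaqMan qPCR as 2^ΔCT relative to endogenous control and DMSO.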

In series [10] the test system is Hepatocyte. Briefly: Induction of CYP2B6 mRNA expression in human hepatocytes assessed as bupropion hydroxylation up to 100 uM by LC-MS/MS analysis. The series is classed as ADME, cell-based. An outline of the steps: as §1
A further series concerns the target Cytochrome P450 3A5 (Homo sapiens, UniProt P20815). As to the kind of experiment: Drug metabolism assessed as human CYP3A5-mediated metabolite formation treated with 10 uM of [14C]saxagliptin after 30 mins by LC-MS/MS analysis. The series is classed as ADME. As to conditions: recombinant enzyme, 0.5 h; call rule not given here. The method in brief: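 Expressed human CYP3A4 or CYP3A5 at 500 pmol/ml, incubated with 10 µM [14C]saxagliptin and 1 mM NADPH in 100 mM phosphate buffer pH 7.4 at 37°C for 30 min. Stopped with ice-cold acetonitrile; analysed by LC-MS/MS and off-line radioanalysis.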

T1 sequence (P08684 whole entry): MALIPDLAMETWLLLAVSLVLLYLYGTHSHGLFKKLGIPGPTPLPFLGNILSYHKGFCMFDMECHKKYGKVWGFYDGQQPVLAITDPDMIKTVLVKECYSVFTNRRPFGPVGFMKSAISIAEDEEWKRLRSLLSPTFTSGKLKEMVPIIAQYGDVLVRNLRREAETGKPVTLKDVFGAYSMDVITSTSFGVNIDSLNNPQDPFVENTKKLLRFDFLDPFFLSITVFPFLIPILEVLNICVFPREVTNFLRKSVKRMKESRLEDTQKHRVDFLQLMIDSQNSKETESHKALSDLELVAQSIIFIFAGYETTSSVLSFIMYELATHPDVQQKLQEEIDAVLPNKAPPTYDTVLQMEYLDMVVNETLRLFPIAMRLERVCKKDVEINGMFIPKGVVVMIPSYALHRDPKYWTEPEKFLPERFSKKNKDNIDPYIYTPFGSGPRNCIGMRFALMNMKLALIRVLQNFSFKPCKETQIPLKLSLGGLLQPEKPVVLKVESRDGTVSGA
Cytochrome P450 3A5, sequence (P20815 whole entry): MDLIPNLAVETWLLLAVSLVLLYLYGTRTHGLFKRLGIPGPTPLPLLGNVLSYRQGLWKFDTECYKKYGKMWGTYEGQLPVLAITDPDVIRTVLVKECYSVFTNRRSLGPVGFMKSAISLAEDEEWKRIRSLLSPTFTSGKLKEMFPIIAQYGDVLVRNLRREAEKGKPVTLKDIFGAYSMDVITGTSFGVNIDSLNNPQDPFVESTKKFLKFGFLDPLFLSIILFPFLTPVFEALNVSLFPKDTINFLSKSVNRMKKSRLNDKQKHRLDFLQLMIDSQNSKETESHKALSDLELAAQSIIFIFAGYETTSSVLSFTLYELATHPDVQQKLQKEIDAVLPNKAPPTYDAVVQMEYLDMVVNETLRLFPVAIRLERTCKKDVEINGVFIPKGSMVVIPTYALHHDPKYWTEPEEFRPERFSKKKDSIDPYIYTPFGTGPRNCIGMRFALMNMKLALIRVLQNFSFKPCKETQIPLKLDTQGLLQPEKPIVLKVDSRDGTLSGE

Consider `N#C[C@@H]1C[C@@H]2C[C@@H]2N1C(=O)[C@@H](N)C12CC3CC(CC(O)(C3)C1)C2` [SAXAGLIPTIN ANHYDROUS], for which the Activity result with Hepatocyte [1] was “Non-toxic”. The compound also gave a bioavailability in [2] of 51%. The Drug metabolism result in series [3] is “metabolite_detected”. Also, in the series with Liver microsome, the Michaelis-Menten constant (Km) was 94.8 µM and the Vmax is 496 pmol/min.
Turning to `N#C[C@@H]1C[C@@H]2C[C@@H]2N1C(=O)[C@@H](N)C12CC3CC(O)(CC(O)(C3)C1)C2`, the half-maximal inhibitory concentration (IC50) at Cytochrome P450 3A4 [4], on Cytochrome P450 2A6, on Cytochrome P450 3A4 [5] and at Cytochrome P450 3A4 [6] was more than 200 µM throughout. Moreover, the Activity result is “Non-toxic” with Hepatocyte [7], “Non-toxic” in the series on Hepatocyte [8], “Not Active” in the series on Hepatocyte [9] and “Not Active” with Hepatocyte [10]. Further, the Drug metabolism entry on Cytochrome P450 3A5 was “metabolite_detected”.
